# Compound activity (PubChem)
# The list is not random: actives were taken first. Their share in the collection is about 3.1%.
# V-ATPase pHluor: yeast V-ATPase proton transport regulation by pHLuorin. S. cerevisiae, pHLuorin cytosolic pH fluorescence. response, % at 10 µM. 350,000 compounds, 0.37% hits. AID 504577; in the data active = response mostly above about 7.3%, no sharp cut-off; inactive = mostly below about 5.4%; also: actives read high
# Lipid droplet: hepatic lipid droplet formation modulation. AML12 mouse hepatocytes, oleate lipid droplets, BODIPY imaging. inhibition, % at 6.5 µM. 240,000 compounds, 0.4% hits. AID 1656;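 active = lipid droplet intensity inhibited by at least 50%, with more than 500 cells counted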
#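 Material – mouse AML12 hepatocyte cell line, fixed after treatment · Compound dosing – one dose, 6.5 µM compound · Times – compound with oleate, overnight · Measured by – Image-based BODIPY and DAPI two-channel analysis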
# ADAM17 inh: inhibits human ADAM17. P78536. recombinant ADAM17, EDANS/DABCYL FRET peptide cleavage. inhibition, % at 6.95 µM. 370,000 compounds, 0.83% hits. AID 720648;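 active = inhibition above the mean of compounds lying between control limits plus 3 SD, set per campaign, cut at about 8.5% in these data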;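 also: 0% = DMSO-only wells as the low control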
# Target sequence (P78536 215-824 limits assumed): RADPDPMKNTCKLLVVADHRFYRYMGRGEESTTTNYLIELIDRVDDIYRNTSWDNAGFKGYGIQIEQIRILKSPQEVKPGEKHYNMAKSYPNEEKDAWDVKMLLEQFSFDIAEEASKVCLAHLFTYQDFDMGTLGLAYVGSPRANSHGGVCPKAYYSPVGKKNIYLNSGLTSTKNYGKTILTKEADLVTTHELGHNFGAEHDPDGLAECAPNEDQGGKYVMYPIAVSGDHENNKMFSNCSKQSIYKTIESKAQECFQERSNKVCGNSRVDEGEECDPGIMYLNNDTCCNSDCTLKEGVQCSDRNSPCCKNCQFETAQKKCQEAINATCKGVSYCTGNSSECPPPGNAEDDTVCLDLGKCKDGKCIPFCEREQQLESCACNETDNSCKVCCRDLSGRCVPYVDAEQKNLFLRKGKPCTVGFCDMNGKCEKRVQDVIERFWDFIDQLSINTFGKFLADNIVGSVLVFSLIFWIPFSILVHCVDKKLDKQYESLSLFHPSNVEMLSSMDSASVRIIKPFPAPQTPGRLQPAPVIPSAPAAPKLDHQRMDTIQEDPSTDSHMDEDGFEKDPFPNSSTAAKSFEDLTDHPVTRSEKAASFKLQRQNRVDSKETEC
# aDG glyco act: increases alpha dystroglycan glycosylation. Pro5-aDG cells, alpha-DG glycosylation AlphaScreen (IIH6); 0% Pro5, 100% B10-LARGE cell signal. activation, % at 10 µM. 360,000 compounds, 0.22% hits;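 active = activation of at least 8% versus controls, or a plate z-score of at least 8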;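 also: Pro5 are CHO cells carrying HIG-tagged alpha-DG that lacks glycosylation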
# MPTP block: permeability transition pore inhibition. isolated mouse mitochondria, Ca2+ swelling absorbance, 30 min. inhibition, % at 10 µM. 360,000 compounds, 1.4% hits. AID 602449;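 active = inhibition of 50% or more, scaled per plate between neutral and stimulator controls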;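 also: 0% = DMSO wells given calcium and 100% = 1 mM EGTA wells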
# ADAM10 inh: ADAM10 inhibition, QFRET primary screen; 370,000 compounds, 0.62% hits; O14672; inhibition, % at 7 µM; recombinant ADAM10, EDANS/DABCYL FRET peptide cleavage, 3 h;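 active = inhibition above a per-campaign cutoff equal to the mean of compounds falling between control-based bounds plus 3 SD, cut at about 20% in these data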;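 also: 0% = DMSO wells while the 100% control is not disclosed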
# ADAM10 counter: ADAM10 inhibition, counter-screen for ADAM17 exosite hits; shares compounds with ADAM17 inh; recombinant ADAM10, EDANS/DABCYL FRET peptide cleavage, 3 h; inhibition, % at 6.95 µM; 2,900 compounds, 47% hits; AID 743256;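 active = mean inhibition over the triplicate runs exceeds the activity threshold set in the earlier primary screen, cut at about 20% in these data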;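 also: 0% = DMSO wells and 100% = marimastat wells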
# ADAM17 confirm: confirmation of inhibitors of human ADAM17; shares compounds with ADAM17 inh; recombinant ADAM17, EDANS/DABCYL QFRET peptide cleavage; inhibition, % at 6.95 µM; 2,900 compounds, 65% hits;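 active = mean inhibition across replicates above the hit cutoff set in the primary screen, cut at about 8.5% in these data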;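 also: 0% = DMSO wells and 100% = marimastat wells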
# Numbers without * were called inactive; / = no result given.
SMILES,V-ATPase pHluor,Lipid droplet,ADAM17 inh,aDG glyco act,MPTP block,ADAM10 inh,ADAM10 counter,ADAM17 confirm
Cc1ccc(CN2CCN(c3ncccn3)CC2)o1,-4,7,-3,0,0,-7,/,/
COc1ccc(/C(O)=C2/C(=O)C(=O)N(CC3CCCO3)C2c2cccc(O)c2)cc1 (stereo unspecified),-2,/,8.8*,0,-1,4,7,6
Cc1cc(Cl)ccc1NC(=S)N1CCN(C(=O)C2CCCO2)CC1 (stereo unspecified),-2,17,-3,0,-1,1,/,/
Clc1ccc(N2COC3c4cccc5cccc(c45)C32)cc1 (stereo unspecified),0,2,9.2*,0,0,7,-2,4
CCN1CCCCC(NC(=O)c2ccccc2C)C1=O (stereo unspecified),/,/,1,/,/,1,/,/
Cc1cccc(Nc2nc(N)c([N+](=O)[O-])c(N3CC(C)OC(C)C3)n2)c1 (stereo unspecified),-1,47,-1,0,0,-1,/,/
c1csc(CNc2ncnc3ccc(-c4ccc5c(c4)OCO5)cc23)n1,/,/,-48,/,/,-114,/,/
COc1ccc(-c2ccc(CN3C(C(C)C)C(=O)N(Cc4cn(Cc5ccco5)nn4)CCS3(=O)=O)cc2)cc1OC (stereo unspecified),0,/,10*,0,-3,11,16,14*
CCCNC(=S)Nc1cccc(C(F)(F)F)c1,0,9,-1,0,0,5,/,/
CCCCC(CCC(=O)Nc1cc([N+](=O)[O-])ccc1O)C(=O)O (stereo unspecified),1,13,1,0,0,5,/,/
CCOC(=O)[C@@H]1[C@H]2COc3ccc(Br)cc3[C@H]2N2C(=O)N(c3ccc(Br)cc3)C(=O)[C@]12C,-6,/,9.2*,0,2,12,31*,21*
O=C(CSc1nnnn1C1CCCCC1)Nc1ccccc1F,-4,6,4,0,0,4,/,/
O=C(CN1CCOCC1)Nc1ccccc1F,-2,7,9.1*,0,0,7,-2,-1
Cn1c(Cn2c3ccccc3c3ccccc32)n[nH]c1=S,5,-16,10*,0,4,17,12,7
O=C1Nc2ccc(Br)cc2C1Cc1ccccc1F (stereo unspecified),4,-1,2,0,1,12,/,/
Cc1ccc(C)c(N2N=C(C(=O)Nc3cccc(S(=O)(=O)N4CCCCC4)c3)CCC2=O)c1,1,/,13*,0,0,12,9,6
Oc1c(C(c2ccccn2)N2CCCCC2)cc(Cl)c2cccnc12 (stereo unspecified),9,-1,26*,0,4,10,9,27*
CN(C)CC(=O)N[C@H]1C[C@@H]2O[C@@H](CO)CC[C@@H]2O[C@@H]1CCc1ccc(-c2ccc(F)cc2)cc1,/,/,-1,/,/,3,/,/
CCOC(=O)CC[C@@]1(C(=O)OCC)C[C@@H](CC(=O)NCc2cccc3ccccc23)C(=O)N2CCCC=C21,/,/,1,/,/,-5,/,/
Fc1ccccc1Cn1nnc2c(-n3ccnc3)ncnc21,-4,/,8.7*,0,1,10,-8,0
Cc1c(NC(=O)c2cccc(NC(=O)c3ccco3)c2)cccc1C(=O)O,3,1,9.0*,0,-1,6,-7,-1
CC(C)(Oc1ccc(Cl)cc1)C(=O)OCC(=O)Nc1ncc(Cl)cc1Cl,-3,/,9.9*,0,4,15,0,0
Nn1c(SCC(=O)Nc2ccc(OCc3ccccc3)cc2)nnc1-c1cc(-c2ccc(Cl)cc2)n[nH]1,/,/,-1,/,/,-6,/,/
O=C1NC(=Nc2ccc(O)cc2)S/C1=C/c1ccco1,1,19,-4,0,-1,3,/,/
CN(C)c1ccc(N=Nc2ccccc2C(=O)OCC(=O)N2CCCCCC2)cc1,-1,-14,13*,0,2,18,16,8.7*
SMILES,V-ATPase pHluor,Lipid droplet,ADAM17 inh,aDG glyco act,MPTP block,ADAM10 inh,ADAM10 counter,ADAM17 confirm
COc1cc(NC(=O)COC(=O)Cc2ccc(-c3ccccc3)cc2)cc(OC)c1,2,19,11*,0,4,17,23*,12*
Cc1cccc(C(C#N)c2nc3ccccc3nc2C(F)(F)F)c1 (stereo unspecified),1,/,8.7*,0,4,18,10,4
O=C(N[C@H]1C/C=C\C[C@H](CC(=O)N(CCO)Cc2ccccc2)C(=O)N[C@H](Cc2c[nH]c3ccccc23)COC1=O)OCC1c2ccccc2-c2ccccc21,-2,/,4,0,1,10,/,/
CCOC(=O)C1=NOC(C(C)=O)(C(=O)N2CCOCC2)C1 (stereo unspecified),/,/,-3,/,/,-4,/,/
O=C(COC(=O)c1ccc(O)cc1O)Nc1cc(-c2ccccc2)nn1-c1ccccc1,-3,/,8.8*,0,1,20,24*,16*
CCOc1cccc(-c2c(C(=O)N/N=C/c3ccc(C)s3)nnn2-c2nonc2N)c1,2,9,9.7*,0,1,13,-20,3
O=C(C1CCN(S(=O)(=O)c2ccc3[nH]c(=O)oc3c2)CC1)N1CCCN(Cc2ccccc2)CC1,/,/,-2,/,/,-7,/,/
S=C(Nc1ccccc1)Nc1ccccn1,1,/,-1,0,0,-13,/,/
CCC(C)NS(=O)(=O)c1ccc(S(=O)(=O)N(CCc2ccc(OC)c(OC)c2)Cc2cccs2)cc1 (stereo unspecified),-2,-1,8.9*,2,3,17,38*,16*
COC(=O)[C@]12C[C@H](CC(=O)NCC3CCCCC3)C(=O)N(CCC3=CCCCC3)C1=C[C@H](C(C)C)O[C@@H]2C1CC1,/,/,-5,/,/,-6,/,/
COC(=O)[C@]12C[C@H](CC(=O)NCc3cccc4ccccc34)C(=O)N(CCc3ccc(OC)c(OC)c3)C1=C[C@H](COCc1ccccc1)O[C@@H]2C,/,/,4,/,/,13,/,/
C#CCNC(=O)C[C@H]1C[C@@]2(C(=O)OC)C(=C[C@H](C(C)C)O[C@@H]2C2CC2)N(Cc2cccc3ccccc23)C1=O,/,/,8.9*,/,/,10,6,8
[O-][N+]1=c2ccc(Nc3ccccc3)cc2=NC12CCCCC2,3,/,1,0,8,0,/,/
CN(c1ccccc1)S(=O)(=O)c1cccc(C(=O)Nc2cccc(C(=O)NC3CC3)c2)c1,4,/,9.2*,0,2,2,3,3
COc1ccccc1Nc1nc(N)nc(CSC(=S)N2CC(C)CC(C)C2)n1 (stereo unspecified),-3,6,12*,0,3,17,30*,16*
CCOC(=O)[C@H]1[C@H]2COc3ccc(Br)cc3[C@@H]2N2C(=O)c3ccc(C)cc3NC(=O)[C@@]12C,1,/,-1,0,-2,17,/,/
